What all share (assay type): functional, cell-based
Assay [1] deals with HeLa. The assay is described as follows: Antiproliferative activity against human HeLa cells after 24 hrs by WST-1 assay. In a few lines:
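HeLa cells grown in RPMI 1640 with 10% inactivated FBS, penicillin, streptomycin and L-glutamine at 37 °C under 5% CO2. They were trypsinized, seeded at 5 × 10³ cells/well, and left 12 h. Compounds were added at five concentrations for 24 h. WST-1 was added and absorbance read at 450 nm. IC50 was calculated from absorbance.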

Assay [2] has as its system HeLa. The assay is described as follows: Cell cycle arrest in human HeLa cells assessed as increase in G1 phase cells after 24 hrs by flow cytometry using propidium iodide staining. In a few lines:
(§1)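 After 24 h drug exposure at 37 °C, HeLa cells were trypsinized. About 1 × 10⁶ cells were washed twice in cold PBS and fixed overnight in chilled 75% methanol at −20 °C. DNA content was measured by propidium iodide flow cytometry, and the percentage of cells in each cycle phase was calculated. Untreated cultures served as controls.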

Assay [3] concerns HeLa. The assay is described as follows: Decrease in CyclinD1 protein expression in human HeLa cells after 24 hrs by Western blotting. In a few lines: (§2)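 HeLa cells were treated 24 h, trypsinized, washed in ice-cold PBS and lysed on ice in RIPA with PMSF. Lysates were clarified at 12,000 rpm, 4 °C, 15 min, and protein was measured by Bradford. Extracts ran on 12% SDS–PAGE onto PVDF, with milk/Tween blocking for 2 h. Rabbit anti-cyclin D1 and anti-Rb (1:100) and biotinylated anti-rabbit (1:400) were each applied 1 h at 37 °C, with ABC detection. β-actin was the loading control.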
Background: In western blotting, separated proteins are transferred to a membrane and probed.

Assay [4] relates to HeLa. The assay is described as follows: Decrease in Rb protein expression in human HeLa cells after 24 hrs by Western blotting. In a few lines: as §2
The subject of assay [5] is HeLa. As to the kind of experiment: Decrease in Rb phosphorylation in human HeLa cells after 24 hrs by Western blotting. In a few lines: as §2
Assay [6] has as its system HeLa. The assay is described as follows: Cell cycle arrest in human HeLa cells assessed as decrease in S phase cells after 24 hrs by flow cytometry using propidium iodide staining. In outline: as §1
In general terms: Flow cytometry measures light scatter and fluorescence of single cells or particles in a stream.

For assay [7], the system named is HeLa. As to the kind of experiment: Cell cycle arrest in human HeLa cells assessed as decrease in G2-M phase cells after 24 hrs by flow cytometry using propidium iodide staining. In a few lines: as §1

Active and inactive are the calls of the source. No cut-off for these calls is given here.

One may read the IC50 as the concentration that gives 50% inhibition. On to `C=C[C@]1(C)CC[C@@H](C(=C)CN(CC)CC)C[C@H]1C(=C)C`, for which, in assay [1], half-maximal inhibition (IC50) required 14.3 µM. For the same compound, the outcome in assay [2] was Active.
`C=C[C@]1(C)CC[C@@H](C(=C)CNC2CCCCC2)C[C@H]1C(=C)C` displayed an IC50 in assay [1] of 3.39 µM. The result in assay [2] was Active.
Taken in the same sequence, the figures for `C=C[C@]1(C)CC[C@@H](C(=C)CNC2CCCCCCC2)C[C@H]1C(=C)C` were 5.9 µM and “Active”.
As to `C=C[C@]1(C)CC[C@@H](C(=C)C)C[C@H]1C(=C)C`, the half-inhibitory concentration (IC50) in assay [1] amounted to 236 µM. Also, the outcome in assay [2] was Active.
On to `C=C[C@]1(C)CC[C@@H](C(=C)COCCCC)C[C@H]1C(=C)C`, for which, in assay [1], the IC50 was found to be 266 µM. In addition, the result in assay [2] was Active.
With `C=C[C@]1(C)CC[C@@H](C(=C)COCC)C[C@H]1C(=C)C`, in assay [1], it took 106 µM to reach half-maximal inhibition (IC50). Besides, the result in assay [2] was Active.
For `C=C[C@]1(C)CC[C@@H](C(=C)COC)C[C@H]1C(=C)C`, in that order: 212 µM and “Active”.
For `C=C[C@]1(C)CC[C@@H](C(=C)COCCOC)C[C@H]1C(=C)C`, in that order: 238 µM and “Active”.
For `C=C[C@]1(C)CC[C@@H](C(=C)CNC2CCCC2)C[C@H]1C(=C)C`, in that order: 0.52 µM and “Active”.
Compound `C=C[C@]1(C)CC[C@@H](C(=C)CNC(C)C)C[C@H]1C(=C)C` yielded a concentration for half-maximal inhibition (IC50) in assay [1] of 0.04 µM. Further, the result in assay [2] was Active.
For `C=C[C@]1(C)CC[C@@H](C(=C)Cn2ccnc2)C[C@H]1C(=C)C`, in that order: 15.7 µM and “Active”.
For `C=C[C@]1(C)CC[C@@H](C(=C)CNC(C)(C)C)C[C@H]1C(=C)C`, in that order: 25.4 µM and “Active”.
On to `C=C[C@]1(C)CC[C@@H](C(=C)CNCCCC)C[C@H]1C(=C)C`, for which, in assay [1], the IC50 is 10.8 µM. For the same compound, the outcome in assay [2], in assay [3], in assay [5], in assay [6] and in assay [7] was Active. Further, in assay [4], the outcome was inactive.
